This is an account of results in ChEMBL document CHEMBL2424608, “Discovery of novel N-substituted carbazoles as neuroprotective agents with potent anti-oxidative activity” (Eur J Med Chem, 2013).

In data set [1] the test system is HT-22. Kind of data set: Neuroprotective activity against mouse HT22 cells assessed as inhibition of HCA-induced cell injury pretreated at 30 uM for 30 mins measured after 24 hrs by MTT assay. The class given is functional. In outline: (§1)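 HT22 mouse hippocampal cells in DMEM/10% FBS at 37 °C, 5% CO2, seeded at 4000 cells/well. Compound (30 mM DMSO stock, diluted in medium) added 30 min before glutamate (2 mM) or HCA (500 µM), then 24 h exposure. Controls get vehicle. Viability by MTT (500 µg/mL, 1 h, 37 °C), DMSO solubilisation, A570 relative to control = 100%. n = 6.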

In data set [2] the test system is HT-22. The experiment in a line: Neuroprotective activity against mouse HT22 cells assessed as inhibition of HCA-induced cell injury pretreated at 3 uM for 30 mins measured after 24 hrs by MTT assay. In kind it is functional. In short, it runs like this:
as §1

Data set [3] deals with HT-22. The experiment in a line: Neuroprotective activity against mouse HT22 cells assessed as inhibition of HCA-induced cell injury pretreated at 10 uM for 30 mins measured after 24 hrs by MTT assay. The class given is functional. In short, it runs like this: as §1
Data set [4] deals with HT-22. The experiment in a line: Neuroprotective activity against mouse HT22 cells assessed as inhibition of glutamate-induced cell injury pretreated at 30 uM for 30 mins measured after 24 hrs by MTT assay. In kind it is functional. In short, it runs like this: as §1
Background: Tetrazolium dyes change colour on reduction, which living cells bring about.

Data set [5] has as its system HT-22. Kind of data set: Neuroprotective activity against mouse HT22 cells assessed as inhibition of glutamate-induced cell injury pretreated at 10 uM for 30 mins measured after 24 hrs by MTT assay. In kind it is functional. In short, it runs like this: as §1
Data set [6] has as its system HT-22. The experiment in a line: Neuroprotective activity against mouse HT22 cells assessed as inhibition of glutamate-induced cell injury pretreated at 3 uM for 30 mins measured after 24 hrs by MTT assay. In kind it is functional. In outline:
as §1

The test system of data set [7] is HT-22. Kind of data set: Neuroprotective activity against mouse HT22 cells assessed as inhibition of glutamate-induced cell shrinkage and debris pretreated at 3 uM for 30 mins measured after 24 hrs by phase-contrast microscopy. The class given is functional, cell-based. In outline: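 HT22 cells get compound 30 min before glutamate (2 mM). Morphology is viewed by inverted phase-contrast microscopy.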

Data set [8] has as its system HT-22. Kind of data set: Neuroprotective activity against mouse HT22 cells assessed as inhibition of glutamate-induced ROS production pretreated for 30 mins measured after 10 hrs by DHE-based fluorescence assay. In kind it is functional, cell-based. In outline: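 HT22 cells get compound for 30 min, then glutamate (2 mM). After exposure, cells are washed with PBS pH 7.4 and loaded with DHE at 10 µM in serum-free DMEM for 30 min. Fluorescence microscopy plus plate-reader intensity at ex 485/em 595 nm.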

Data set [9] has as its system HT-22. Kind of data set: Neuroprotective activity against mouse HT22 cells assessed as inhibition of glutamate-induced cell injury pretreated for 30 mins measured after 24 hrs by MTT assay. The class given is functional, cell-based. In outline:
as §1

Data set [10] has as its system HT-22. Kind of data set: Cytotoxicity against mouse HT22 cells at 30 uM by LDH assay. In kind it is cell-based. The note with it: ht-22, 30 µM. In outline: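 HT22 cells given compound alone at 30 µM; cytotoxicity read by LDH release assay.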
Data set [11] concerns HT-22. The experiment in a line: Neuroprotective activity against mouse HT22 cells assessed as inhibition of glutamate-induced GSH depletion pretreated at 10 to 30 uM for 30 mins measured after 10 hrs by glutathione assay kit.

The source made the active and inactive calls. The calls are words filed in the database; no cut-off is given here.

The inhibition is the drop in the measured response relative to a control, in per cent. In the case of `COc1ccc2c(c1)c1ccccc1n2-c1ccc(C(C)(C)C)cc1`, the inhibition at 30 µM in data set [1] and in data set [4] was 0% in each case. Moreover, the inhibition at 3 µM in data set [2] and in data set [6] was 0% throughout. For the same compound, the inhibition at 10 µM in data set [3] and in data set [5] was 0% throughout.

For the compound `COc1ccc(-n2c3ccccc3c3ccccc32)cc1`, the inhibition at 30 µM worked out at 71% in data set [1] and 59% in data set [4]. For the same compound, the inhibition at 3 µM in [2] worked out at 0%; in [6], 3%. In addition, the inhibition at 10 µM in [3] came to 32%; in data set [5] it was 25%.

Take `CC(C)(C)c1ccc(-n2c3ccccc3c3ccccc32)cc1`: the figures for the inhibition at 30 µM in data set [1] and in data set [4] were 63% and 70%, respectively. The figures for the inhibition at 3 µM in [2] and in data set [6] were 2% and 0%, respectively. For the same compound, the inhibition at 10 µM was 30% in data set [3] and 35% in data set [5].

Take `c1ccc2c(c1)c1ccccc1n2C1CCCCC1`: the inhibition at 30 µM amounted to 10% in data set [1] and 20% in data set [4]. Besides, the inhibition at 3 µM came out at 7% in [2] and 3% in [6]. Also, the inhibition at 10 µM in [3] and in [5] was 8% throughout.

`COc1ccc2c(c1)c1ccccc1n2S(=O)(=O)c1ccc(C)cc1`: the values for the inhibition at 30 µM in data set [1] and in [4] were 0% and 5.2%, respectively. Moreover, the inhibition at 3 µM in data set [2] and in data set [6] was 0% each time. Besides, the inhibition at 10 µM turned out to be 0% in [3] and 3% in data set [5].

For the compound `Cc1ccc(S(=O)(=O)n2c3ccccc3c3ccc4ccccc4c32)cc1`, the results for the inhibition at 30 µM in [1] and in [4] were 30% and 26%, respectively. Further, the values for the inhibition at 3 µM in data set [2] and in data set [6] were 18% and 4%, respectively. The inhibition at 10 µM in data set [3] was found to be 30%; in [5] it was 16%.

Regarding `Brc1ccc(-n2c3ccccc3c3ccccc32)cc1`, the inhibition at 30 µM in data set [1] and in data set [4] was 0% each time. The inhibition at 3 µM in data set [2] and in [6] was 0% throughout. Also, the inhibition at 10 µM in [3] and in data set [5] was 0% throughout.

`CCc1ccc(S(=O)(=O)n2c3ccccc3c3ccccc32)cc1`: the inhibition at 30 µM in [1] was determined as 30%; in [4] it was 28%. Besides, the inhibition at 3 µM in [2] and in data set [6] was 0% in each case. In addition, the inhibition at 10 µM in data set [3] is 6%; in data set [5], 3%.

Consider `Cc1ccc(-n2c3ccccc3c3ccccc32)cc1`, for which the inhibition at 30 µM in data set [1] and in data set [4] was 0% in each case. The inhibition at 3 µM in data set [2] and in data set [6] was 0% in each case. Also, the inhibition at 10 µM in [3] and in data set [5] was 0% in each case.

For `c1ccc2c(c1)sc1ccccc12`, the inhibition entry in data set [1] and in [4] was “inactive” throughout.

Turning to `Fc1cccc(-n2c3ccccc3c3ccccc32)c1`, the inhibition at 30 µM in [1] and in data set [4] was 0% throughout. The inhibition at 3 µM in [2] and in [6] was 0% in each case. The inhibition at 10 µM in data set [3] and in data set [5] was 0% each time.

Take `Cc1ccc(S(=O)(=O)n2c3ccccc3c3ccc(-c4ccccc4)cc32)cc1`: the inhibition at 30 µM in data set [1] and in [4] was 30% throughout. Besides, the figures for the inhibition at 3 µM in data set [2] and in data set [6] were 11% and 12%, respectively. Moreover, the inhibition at 10 µM in data set [3] came to 18%; in [5], 19%.

For `Fc1ccc(-n2c3ccccc3c3ccccc32)cc1`, the inhibition at 30 µM in [1] and in data set [4] was 0% throughout. The inhibition at 3 µM in data set [2] and in data set [6] was 0% each time. Further, the inhibition at 10 µM in data set [3] and in data set [5] was 0% throughout.

On to `Cc1ccc(-n2c3ccccc3c3ccc(-c4ccccc4)cc32)cc1`, for which the inhibition result in data set [7] is “Active”. The inhibition entry in data set [8] and in data set [9] was “Dose-dependent effect” each time. Moreover, the inhibition at 30 µM was 44% in data set [1] and 50% in [4]. In addition, the Activity result in [10] is reported as “Non-toxic”. The inhibition at 3 µM in data set [2] was 64%; in [6] it was 63%. For the same compound, the inhibition at 10 µM in data set [3] turned out to be 77%; in data set [5] it was 69%. Besides, in data set [11], the inhibition result was “inactive”.

For `Cc1ccc(S(=O)(=O)n2c3ccccc3c3ccccc32)cc1`, the inhibition at 30 µM in data set [1] is 34%; in [4] it was 47%. Further, the inhibition at 3 µM was found to be 4% in data set [2] and 0% in [6]. The inhibition at 10 µM was 13% in data set [3] and 10% in [5].

For the compound `Cc1ccc(S(=O)(=O)n2c3ccccc3c3ccc(C(F)(F)F)cc32)cc1`, the inhibition at 30 µM in data set [1] was 38%; in data set [4] it was 42%. Further, the inhibition at 3 µM in [2] and in data set [6] was 0% each time. The inhibition at 10 µM in data set [3] was found to be 6%; in data set [5] it was 10%.

For `CN(C)c1ccc(-n2c3ccccc3c3ccccc32)cc1`, the inhibition at 30 µM in data set [1] was determined as 81%; in data set [4], 77%. Besides, the inhibition at 3 µM in data set [2] was found to be 0%; in [6], 20%. Further, the inhibition at 10 µM in data set [3] was 30%; in data set [5], 40%.

For the compound `Cc1ccc(-n2c3ccccc3c3ccccc32)nc1`, the inhibition at 30 µM was 12% in data set [1] and 5% in [4]. For the same compound, the inhibition at 3 µM in data set [2] and in data set [6] was 0% each time. Also, the inhibition at 10 µM is 5% in data set [3] and 0% in [5].

`FC(F)(F)c1ccc(-n2c3ccccc3c3ccccc32)cc1`: the results for the inhibition at 30 µM in [1] and in data set [4] were 80% and 68%, respectively. For the same compound, the inhibition at 3 µM in [2] and in [6] was 0% in each case. The inhibition at 10 µM in data set [3] is 10%; in data set [5] it was 14%.

With `Cc1ccc(-n2c3ccccc3c3ccc4ccccc4c32)cc1`, the inhibition at 30 µM in [1] and in data set [4] was 0% each time. Moreover, the inhibition at 3 µM in data set [2] and in [6] was 0% in each case. Further, the inhibition at 10 µM in data set [3] and in data set [5] was 0% in each case.

As to `c1ccc(-n2c3ccccc3c3ccccc32)cc1`, the inhibition at 30 µM in data set [1] is 5%; in [4], 6%. In addition, the inhibition at 3 µM in [2] and in data set [6] was 0% throughout. For the same compound, the inhibition at 10 µM in data set [3] came out at 0%; in data set [5] it was 7%.

`Clc1ccc(-n2c3ccccc3c3ccccc32)cc1`: the inhibition at 30 µM in [1] was 40%; in data set [4], 20%. Besides, the inhibition at 3 µM in data set [2] and in data set [6] was 0% throughout. Further, the inhibition at 10 µM in data set [3] and in data set [5] was 0% throughout.

Take `Cc1ccc(S(=O)(=O)n2c3ccccc3c3ccc(C#N)cc32)cc1`: the inhibition at 30 µM in data set [1] came to 0%; in [4], 7%. In addition, the inhibition at 3 µM in [2] was found to be 0%; in [6], 3%. Besides, the inhibition at 10 µM in data set [3] stood at 0%; in [5], 2%.

In the case of `OCCCCn1c2ccccc2c2ccccc21`, the figures for the inhibition at 30 µM in data set [1] and in data set [4] were 12% and 4%, respectively. Besides, the inhibition at 3 µM in [2] and in data set [6] was 0% each time. Moreover, the inhibition at 10 µM in data set [3] and in data set [5] was 1% throughout.

For `COc1ccc2c3ccccc3n(S(=O)(=O)c3ccc(C)cc3)c2c1`, the figures for the inhibition at 30 µM in data set [1] and in [4] were 0% and 4%, respectively. The figures for the inhibition at 3 µM in data set [2] and in data set [6] were 0% and 0.8%, respectively. For the same compound, the inhibition at 10 µM was determined as 0% in data set [3] and 2% in [5].

With `c1ccc2c(c1)oc1ccccc12`, the inhibition result in data set [1] and in data set [4] was “inactive” throughout.

For `CCCCn1c2ccccc2c2ccccc21`, the inhibition at 30 µM in data set [1] and in data set [4] was 0% in each case. Also, the inhibition at 3 µM in data set [2] and in data set [6] was 0% each time. Further, the inhibition at 10 µM in data set [3] and in [5] was 0% in each case.
